In ChEMBL document CHEMBL2331168, “Anticonvulsant evaluation of aminoalkanol derivatives of 2- and 4-methylxanthone” (Bioorg Med Chem, 2013):
Activity calls are given as the source filed them.

Key:
Rattus norvegicus [1] = assay: Anticonvulsant activity in Sprague-Dawley rat assessed as protection against maximal electroshock-induced seizures at 30 mg/kg, po after 2 hrs; type: functional, organism-based; set-up: dose 30 mg/kg
Outline: (§1)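 Male Sprague-Dawley rats dosed orally at 30 mg/kg and tested at 0.25, 0.5, 1, 2 and 4 h. Seizures were induced by 60 Hz alternating current at 150 mA for 0.2 s through corneal electrodes, after a drop of 0.9% NaCl in each eye. Protection meant abolition of hindlimb tonic extension. Reported as protected/tested, usually 4 rats per time point.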

Rattus norvegicus [2] = assay: Anticonvulsant activity in Sprague-Dawley rat assessed as protection against maximal electroshock-induced seizures at 30 mg/kg, po after 0.25 hrs; type: functional, organism-based; set-up: dose 30 mg/kg; outline: as §1
Mus musculus [3] = assay: Neurotoxicity in albino mouse assessed as minimal motor impairment at 100 mg/kg, ip after 4 hrs by rotorod test; type: toxicity, organism-based; set-up: dose 100 mg/kg, route intraperitoneal; settings: in vivo
Outline: (§2)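 Male albino mice (Carworth Farms No. 1) were dosed ip with suspensions in 0.5% methylcellulose and put on a 1 in. knurled rod rotating at 6 rpm at set times after dosing. Neurotoxicity meant failure to stay on the rod for at least 1 min in each of three trials. Scored as impaired/tested.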

Mus musculus [4] = assay: Neurotoxicity in albino mouse assessed as minimal motor impairment at 30 mg/kg, ip after 4 hrs by rotorod test; type: toxicity, organism-based; set-up: dose 30 mg/kg, route intraperitoneal; settings: in vivo; outline: as §2
Mus musculus [5] = assay: Neurotoxicity in albino mouse assessed as minimal motor impairment at 300 mg/kg, ip after 0.5 hrs by rotorod test; type: toxicity, organism-based; set-up: dose 300 mg/kg, route intraperitoneal; settings: in vivo; outline: as §2
Mus musculus [6] = assay: Neurotoxicity in albino mouse assessed as minimal motor impairment at 100 mg/kg, ip after 0.5 hrs by rotorod test; type: toxicity, organism-based; set-up: dose 100 mg/kg, route intraperitoneal; settings: in vivo; outline: as §2
Mus musculus [7] = assay: Anticonvulsant activity in albino mouse assessed as protection against subcutaneous pentetrazole-induced seizures at 100 mg/kg, ip after 4 hrs; type: functional, organism-based; set-up: dose 100 mg/kg
Outline: (§3)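 Male albino mice (Carworth Farms No. 1) received compound ip in 0.5% methylcellulose, then pentetrazole 85 mg/kg sc in 0.9% NaCl at 0.5 or 4 h. Mice were watched for at least 30 min. Protection meant no threshold seizure, defined as a single clonic spasm lasting at least 5 s. Scored as protected/tested.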

Mus musculus [8] = assay: Anticonvulsant activity in albino mouse assessed as protection against subcutaneous pentetrazole-induced seizures at 30 mg/kg, ip after 4 hrs; type: functional, organism-based; set-up: dose 30 mg/kg; outline: as §3
Mus musculus [9] = assay: Anticonvulsant activity in albino mouse assessed as protection against subcutaneous pentetrazole-induced seizures at 100 mg/kg, ip after 0.5 hrs; type: functional, organism-based; set-up: dose 100 mg/kg; outline: as §3
Mus musculus [10] = assay: Anticonvulsant activity in albino mouse assessed as protection against subcutaneous pentetrazole-induced seizures at 30 mg/kg, ip after 0.5 hrs; type: functional, organism-based; set-up: dose 30 mg/kg; outline: as §3
Mus musculus [11] = assay: Anticonvulsant activity in albino mouse assessed as protection against maximal electroshock-induced seizures at 100 mg/kg, ip after 4 hrs; type: functional, organism-based; set-up: dose 100 mg/kg
Outline: (§4)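 Male albino mice (Carworth Farms No. 1) were given the compound ip as a suspension in 0.5% methylcellulose at 3–300 mg/kg. MES testing was at 0.5 and 4 h, sometimes also at 0.25 and 1 h. Current was 60 Hz, 50 mA, 0.2 s via corneal electrodes, with saline eye drops. Protection meant no hindlimb tonic extension, scored as protected/tested.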

Mus musculus [12] = assay: Anticonvulsant activity in albino mouse assessed as protection against maximal electroshock-induced seizures at 30 mg/kg, ip after 4 hrs; type: functional, organism-based; set-up: dose 30 mg/kg; outline: as §4
Mus musculus [13] = assay: Anticonvulsant activity in albino mouse assessed as protection against maximal electroshock-induced seizures at 100 mg/kg, ip after 0.5 hrs; type: functional, organism-based; set-up: dose 100 mg/kg; outline: as §4
Mus musculus [14] = assay: Anticonvulsant activity in albino mouse assessed as protection against maximal electroshock-induced seizures at 30 mg/kg, ip after 0.5 hrs; type: functional, organism-based; set-up: dose 30 mg/kg; outline: as §4
Mus musculus [15] = assay: Neurotoxicity in albino mouse assessed as minimal motor impairment at 30 mg/kg, ip after 0.5 hrs by rotorod test; type: toxicity, organism-based; set-up: dose 30 mg/kg, route intraperitoneal; settings: in vivo; outline: as §2
Rattus norvegicus [16] = assay: Neurotoxicity in Sprague-Dawley rat assessed as minimal motor impairment at 30 mg/kg, po after 1 hr by rotorod test; settings: in vivo
Rattus norvegicus [17] = assay: Neurotoxicity in Sprague-Dawley rat assessed as minimal motor impairment at 30 mg/kg, po after 4 hrs by rotorod test; settings: in vivo
Rattus norvegicus [18] = assay: Neurotoxicity in Sprague-Dawley rat assessed as minimal motor impairment at 30 mg/kg, po after 2 hrs by rotorod test; settings: in vivo
Rattus norvegicus [19] = assay: Neurotoxicity in Sprague-Dawley rat assessed as minimal motor impairment at 30 mg/kg, po after 0.5 hrs by rotorod test; settings: in vivo
Rattus norvegicus [20] = assay: Neurotoxicity in Sprague-Dawley rat assessed as minimal motor impairment at 30 mg/kg, po after 0.25 hrs by rotorod test; settings: in vivo
Rattus norvegicus [21] = assay: Anticonvulsant activity in Sprague-Dawley rat assessed as protection against maximal electroshock-induced seizures at 30 mg/kg, po after 0.5 hrs; type: functional, organism-based; set-up: dose 30 mg/kg; outline: as §1
Mus musculus [22] = assay: Neurotoxicity in albino mouse assessed as minimal motor impairment at 300 mg/kg, ip after 4 hrs by rotorod test; type: toxicity, organism-based; set-up: dose 300 mg/kg, route intraperitoneal; settings: in vivo; outline: as §2
Mus musculus [23] = assay: Anticonvulsant activity in albino mouse assessed as protection against subcutaneous pentetrazole-induced seizures at 300 mg/kg, ip after 4 hrs; type: functional, organism-based; set-up: dose 300 mg/kg; outline: as §3
Mus musculus [24] = assay: Anticonvulsant activity in albino mouse assessed as protection against subcutaneous pentetrazole-induced seizures at 300 mg/kg, ip after 0.5 hrs; type: functional, organism-based; set-up: dose 300 mg/kg; outline: as §3
Mus musculus [25] = assay: Anticonvulsant activity in albino mouse assessed as protection against maximal electroshock-induced seizures at 300 mg/kg, ip after 4 hrs; type: functional, organism-based; set-up: dose 300 mg/kg; outline: as §4
Mus musculus [26] = assay: Anticonvulsant activity in albino mouse assessed as protection against maximal electroshock-induced seizures at 300 mg/kg, ip after 0.5 hrs; type: functional, organism-based; set-up: dose 300 mg/kg; outline: as §4

| SMILES | Activity (Rattus norvegicus [1]) | Activity (Mus musculus [3]) | Activity (Mus musculus [4]) | Activity (Mus musculus [5]) | Activity (Mus musculus [6]) | Activity (Mus musculus [7]) | Activity (Mus musculus [8]) | Activity (Mus musculus [9]) | Activity (Mus musculus [10]) | Activity (Mus musculus [11]) | Activity (Mus musculus [12]) | Activity (Mus musculus [13]) | Activity (Mus musculus [14]) | Activity (Mus musculus [15]) | Activity (Rattus norvegicus [16]) | Activity (Rattus norvegicus [17]) | Activity (Rattus norvegicus [18]) | Activity (Rattus norvegicus [19]) | Activity (Rattus norvegicus [20]) | Activity (Rattus norvegicus [21]) | other results |
| --- | --- | --- | --- | --- | --- | --- | --- | --- | --- | --- | --- | --- | --- | --- | --- | --- | --- | --- | --- | --- | --- |
| COc1ccc2c(=O)c3cccc(CNC(C)(C)CO)c3oc2c1 | inactive | Non-toxic | Non-toxic | Toxic | Toxic | inactive | inactive | inactive | inactive | inactive | inactive | Active | inactive | Non-toxic | Non-toxic | Non-toxic | Non-toxic | Non-toxic | Non-toxic |  | Activity (Rattus norvegicus [2]): inactive |
| CC[C@H](CO)NCc1cccc2c(=O)c3ccc(OC)cc3oc12 |  | Non-toxic | Non-toxic | Toxic | Non-toxic | inactive | inactive | inactive | inactive | inactive | inactive |  | inactive | Non-toxic | Non-toxic | Non-toxic | Non-toxic | Non-toxic | Non-toxic | inactive | Activity (Mus musculus [22]): Non-toxic; Activity (Mus musculus [23]): inactive; Activity (Mus musculus [24]): inactive; Activity (Mus musculus [25]): Active; Activity (Mus musculus [26]): Active |
| COc1ccc2c(=O)c3cccc(CNCC(C)O)c3oc2c1 (racemic) |  |  | Non-toxic | Toxic | Toxic | inactive | inactive | inactive | inactive |  | inactive | Active | inactive | Non-toxic |  |  |  |  |  |  |  |
| CC(CO)NCc1ccc2oc3ccc(Cl)cc3c(=O)c2c1 (racemic) | inactive | Non-toxic | Non-toxic | Non-toxic | Non-toxic | inactive | inactive | inactive | inactive |  | inactive | inactive | inactive | Non-toxic | Non-toxic | Non-toxic | Non-toxic | Non-toxic | Non-toxic | inactive | Activity (Rattus norvegicus [2]): inactive; Activity (Mus musculus [22]): Non-toxic; Activity (Mus musculus [23]): inactive; Activity (Mus musculus [24]): inactive; Activity (Mus musculus [25]): Active; Activity (Mus musculus [26]): inactive |
| C[C@H](CO)NCc1ccc2oc3ccc(Cl)cc3c(=O)c2c1 | inactive | Non-toxic | Non-toxic |  | Non-toxic | inactive | inactive | inactive | inactive | inactive | inactive |  | inactive | Non-toxic | Non-toxic | Non-toxic | Non-toxic | Non-toxic | Non-toxic | inactive | Activity (Mus musculus [22]): Non-toxic; Activity (Mus musculus [23]): inactive; Activity (Mus musculus [24]): inactive; Activity (Mus musculus [25]): Active; Activity (Mus musculus [26]): Active |
